Laboratory results from ChEMBL document CHEMBL3865799, “Synthesis of a series of novel dihydroartemisinin monomers and dimers containing chalcone as a linker and their anticancer activity” (Eur J Med Chem, 2016).

What was measured:
[1] = Cell cycle arrest in human HL60 cells assessed as accumulation at subG0 phase at 0.5 uM after 24 hrs by propidium iodide-DNA fluorescence based FACS analysis (reference value: 5 %); format: functional; settings: HL-60
Procedure, shortened: (§1)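 HL-60 cells seeded at 0.5 × 10^6 cells/ml, exposed 24 h to compound (DMSO vehicle, <0.2% v/v). Pelleted at 400×g, PBS-washed, fixed in 70% ethanol at 4 °C overnight. RNase A treatment at 37 °C for 1.30 h, then propidium iodide staining for 20 min. Flow cytometry on 10,000 events, FL2-A vs FL2-W; subG0 (apoptotic) and phase populations gated.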

HL-60 [2] = test: Induction of apoptosis in human HL60 cells assessed as loss of mitochondrial membrane potential at 0.2 uM after 24 hrs by Rh123 dye-based FACS analysis (reference value: 5%); format: functional
[3] = Cytotoxicity against human HepG2 cells assessed as cell growth inhibition at 30 uM after 48 hrs by MTT assay; format: functional; settings: HepG2, 48 h, read-out: GI
Procedure, shortened: (§2)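 Adherent lines at 70–75% confluence, grown at 37 °C in 5% CO2 with 10% FCS. Exposed 48 h to compound in DMSO (vehicle <0.2% v/v). MTT dye added 3 h before termination; formazan dissolved in DMSO, OD 570 nm with 620 nm reference. Growth inhibition expressed as % of untreated; IC50 taken from the dose series.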

Vero [4] = test: Selectivity index, ratio of IC50 for African green monkey Vero cells to IC50 for human HL60 cells; format: functional
Procedure, shortened: (§3)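 Suspension cells were seeded at 1.5 × 10^4 per well and adherent lines at 70–75% confluence, then exposed to a range of concentrations. MTT was added 3 h before the end, formazan dissolved in DMSO, and OD read at 570 nm (reference 620 nm). Growth inhibition was taken relative to untreated cells. IC50 came from the MTT data; SI = IC50 in Vero cells / IC50 in the tumour line.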

[5] = Cytotoxicity against human HL60 cells assessed as cell growth inhibition at 30 uM after 48 hrs by MTT assay; format: functional; settings: HL-60, 48 h, read-out: GI
Procedure, shortened: (§4)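 HL-60 suspension cells, 1.5 × 10^4 per well, grown at 37 °C in 5% CO2 with 10% FCS. Treated 48 h with compound in DMSO (vehicle <0.2% v/v). MTT added 3 h before the end. Formazan dissolved in DMSO and read at 570 nm (reference 620 nm). % growth inhibition computed against untreated cells; IC50 taken from the concentration series.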

[6] = Cell cycle arrest in human HL60 cells assessed as accumulation at S phase at 1 uM after 24 hrs by propidium iodide-DNA fluorescence based FACS analysis (reference value: 53 %); format: functional; settings: HL-60; procedure, shortened: as §1
HL-60 [7] = test: Induction of apoptosis in human HL60 cells assessed as loss of mitochondrial membrane potential at 5 uM after 24 hrs by Rh123 dye-based FACS analysis (reference value: 5%); format: functional
[8] = Cytotoxicity against human LS180 cells assessed as cell growth inhibition at 30 uM after 48 hrs by MTT assay; format: functional; settings: LS180, 48 h, read-out: GI; procedure, shortened: as §2
[9] = Cytotoxicity against human MIAPaCa2 cells assessed as cell growth inhibition after 48 hrs by MTT assay; format: functional, cell-based; settings: MIA PaCa-2, 48 h; procedure, shortened: as §2
[10] = Cytotoxicity against human HL60 cells assessed as cell growth inhibition at 0.5 uM after 48 hrs by MTT assay; format: functional; settings: HL-60, 48 h, read-out: GI; procedure, shortened: as §4
HL-60 [11] = test: Induction of apoptosis in human HL60 cells assessed as loss of mitochondrial membrane potential at 0.5 uM after 24 hrs by Rh123 dye-based FACS analysis (reference value: 5%); format: functional
[12] = Cell cycle arrest in human HL60 cells assessed as accumulation at S phase at 0.5 uM after 24 hrs by propidium iodide-DNA fluorescence based FACS analysis (reference value: 53 %); format: functional; settings: HL-60; procedure, shortened: as §1
[13] = Cell cycle arrest in human HL60 cells assessed as accumulation at G2 phase at 0.2 uM after 24 hrs by propidium iodide-DNA fluorescence based FACS analysis (reference value: 1 %); format: functional; settings: HL-60; procedure, shortened: as §1
[14] = Cell cycle arrest in human HL60 cells assessed as accumulation at G1 phase at 1 uM after 24 hrs by propidium iodide-DNA fluorescence based FACS analysis (reference value: 46 %); format: functional; settings: HL-60; procedure, shortened: as §1
[15] = Cytotoxicity against human HL60 cells assessed as cell growth inhibition at 50 uM after 48 hrs by MTT assay; format: functional; settings: HL-60, 48 h, read-out: GI; procedure, shortened: as §4
[16] = Cytotoxicity against human LS180 cells assessed as cell growth inhibition after 48 hrs by MTT assay; format: functional, cell-based; settings: LS180, 48 h; procedure, shortened: as §2
[17] = Selectivity index, ratio of IC50 for African green monkey Vero cells to IC50 for human LS180 cells; format: functional; procedure, shortened: as §3
HepG2 = test: Selectivity index, ratio of IC50 for African green monkey Vero cells to IC50 for human HepG2 cells; format: functional; procedure, shortened: as §3
[18] = Cytotoxicity against human HepG2 cells assessed as cell growth inhibition at 50 uM after 48 hrs by MTT assay; format: functional; settings: HepG2, 48 h, read-out: GI; procedure, shortened: as §2
[19] = Cytotoxicity against human LS180 cells assessed as cell growth inhibition at 50 uM after 48 hrs by MTT assay; format: functional; settings: LS180, 48 h, read-out: GI; procedure, shortened: as §2
[20] = Cytotoxicity against human MIAPaCa2 cells assessed as cell growth inhibition at 50 uM after 48 hrs by MTT assay; format: functional; settings: MIA PaCa-2, 48 h, read-out: GI; procedure, shortened: as §2
[21] = Cell cycle arrest in human HL60 cells assessed as accumulation at G1 phase at 0.2 uM after 24 hrs by propidium iodide-DNA fluorescence based FACS analysis (reference value: 46 %); format: functional; settings: HL-60; procedure, shortened: as §1
[22] = Cell cycle arrest in human HL60 cells assessed as accumulation at S phase at 0.2 uM after 24 hrs by propidium iodide-DNA fluorescence based FACS analysis (reference value: 53 %); format: functional; settings: HL-60; procedure, shortened: as §1
[23] = Cytotoxicity against human HL60 cells assessed as cell growth inhibition at 1 uM after 48 hrs by MTT assay; format: functional; settings: HL-60, 48 h, read-out: GI; procedure, shortened: as §4
[24] = Cell cycle arrest in human HL60 cells assessed as accumulation at G1 phase at 0.5 uM after 24 hrs by propidium iodide-DNA fluorescence based FACS analysis (reference value: 46 %); format: functional; settings: HL-60; procedure, shortened: as §1
[25] = Cell cycle arrest in human HL60 cells assessed as accumulation at G2 phase at 5 uM after 24 hrs by propidium iodide-DNA fluorescence based FACS analysis (reference value: 1 %); format: functional; settings: HL-60; procedure, shortened: as §1
[26] = Cytotoxicity against human PC3 cells assessed as cell growth inhibition after 48 hrs by MTT assay; format: functional, cell-based; settings: PC-3, 48 h
Procedure, shortened: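 Exposed 48 h to compound in DMSO (vehicle <0.2% v/v). MTT dye added 3 h before termination; formazan dissolved in DMSO, OD 570 nm with 620 nm reference. Growth inhibition expressed as % of untreated; IC50 taken from the dose series.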

[27] = Cell cycle arrest in human HL60 cells assessed as accumulation at S phase at 5 uM after 24 hrs by propidium iodide-DNA fluorescence based FACS analysis (reference value: 53 %); format: functional; settings: HL-60; procedure, shortened: as §1
[28] = Cell cycle arrest in human HL60 cells assessed as accumulation at G2 phase at 1 uM after 24 hrs by propidium iodide-DNA fluorescence based FACS analysis (reference value: 1 %); format: functional; settings: HL-60; procedure, shortened: as §1
Vero [29] = test: Selectivity index, ratio of IC50 for African green monkey Vero cells to IC50 for human MIAPaCa2 cells; format: functional; procedure, shortened: as §3

SMILES	Activity [1]	Activity (HL-60 [2])	inhibition of growth at 30 µM [3]	Ratio IC50 (Vero [4])	inhibition of growth at 30 µM [5]	Activity [6]	Activity (HL-60 [7])	inhibition of growth at 30 µM [8]	IC50 [9]	inhibition of growth at 0.5 µM [10]	Activity (HL-60 [11])	Activity [12]	Activity [13]	Activity [14]	inhibition of growth at 50 µM [15]	IC50 [16]	Ratio IC50 [17]	Ratio IC50 (HepG2)	inhibition of growth at 50 µM [18]	inhibition of growth at 50 µM [19]	also measured
C[C@H]1[C@@H](OCCOc2ccc(/C=C/C(=O)c3ccc(O)cc3)cc2)O[C@@H]2O[C@@]3(C)CC[C@H]4[C@H](C)CC[C@@H]1[C@@]24OO3	28%	9%	68.3 to 86.8%	240	90.1%	70%	61%	55.2%	22 µM	58.2%	27%	32%	5%	14%	93.6%	24 µM	96	450	55.2 to 82.3%	75.2%	inhibition of growth at 50 µM [20]: 88.8%; Activity [21]: 49%; Activity [22]: 46%; inhibition of growth at 1 µM [23]: 78.8%; Activity [24]: 59%; Activity [25]: 10%; IC50 [26]: 14 µM; Activity [27]: 35%; Activity [28]: 16%; Ratio IC50 (Vero [29]): 88
C[C@H]1[C@@H](OCCOc2cccc(C(=O)/C=C/c3ccc(O)cc3)c2)O[C@@H]2O[C@@]3(C)CC[C@H]4[C@H](C)CC[C@@H]1[C@@]24OO3	9%	7%	37.8 to 77.4%	180	93.3%	29%	58%	25.2%	39 µM	52.9%	34%	38%	6%	52%	94.8%	> 50 µM	>200	55	33.2 to 64.5%	35.2%	inhibition of growth at 50 µM [20]: 88.6%; Activity [21]: 49%; Activity [22]: 46%; inhibition of growth at 1 µM [23]: 57%; Activity [24]: 54%; Activity [25]: 16%; IC50 [26]: 18 µM; Activity [27]: 20%; Activity [28]: 19%; Ratio IC50 (Vero [29]): 32
C[C@H]1[C@@H](O)O[C@@H]2O[C@@]3(C)CC[C@H]4[C@H](C)CC[C@@H]1[C@@]24OO3 [ARTENIMOL]	8%	8%	36%	63	91%	34%	41%	32%	58 µM	36%	20%	37%	2%	62%	93%	32 µM	19	1.81	39%	42%	inhibition of growth at 50 µM [20]: 71%; Activity [21]: 49%; Activity [22]: 49%; inhibition of growth at 1 µM [23]: 48.1%; Activity [24]: 58%; Activity [25]: 5%; IC50 [26]: > 100 µM; Activity [27]: 20%; Activity [28]: 4%; Ratio IC50 (Vero [29]): 12
